Common to all, as to details: in vivo
Data set [1] relates to Rattus norvegicus. In words: Biodistribution in pregnant Sprague-Dawley rat kidney cortex at 5 mg/kg, po administered as single dose measured after 24 hrs. Also on record: dose 5 mg/kg, dosed compound name [14C]-apixaban, route oral. In kind it is ADME, organism-based.
The nature of data set [2]: Drug excretion in Sprague-Dawley rat urine at 30 mg/kg, po administered as single dose after 0 to 168 hrs.
Data set [3] deals with Heart. As to the kind of experiment: Biodistribution in female Sprague-Dawley rat heart at 5 mg/kg, po administered as single dose measured after 1 hr. Type of data set: ADME, organism-based. Also on record: dose 5 mg/kg, dosed compound name [14C]-apixaban, route oral. A digest of the protocol:
(§1)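 [¹⁴C]Apixaban given by oral gavage at 5 mg/kg (100 μCi/kg) in 0.5% Tween 80 in Labrafil (1.0 mg/mL dosing solution) to rats fasted overnight through 4 h post-dose. One rat per time point; carcass frozen in hexane/dry ice. Quantitative whole-body autoradiography used 40 µm sagittal sections and a phosphor imaging plate calibrated with [¹⁴C]glucose standards (0.001–6.5 μCi/g). Read-out in µg eq apixaban/g; LLOQ 0.037 μg eq/g.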

The test system of data set [4] is Pancreas. In words: Biodistribution in pregnant Sprague-Dawley rat pancreas at 5 mg/kg, po administered as single dose measured after 48 hrs. More on the design: dose 5 mg/kg, dosed compound name [14C]-apixaban, route oral. In kind it is ADME, organism-based. The procedure, abridged: (§2)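 Pregnant SD rats (270-319 g) were fasted overnight and given one oral gavage of 5 mg/kg (100 μCi/kg) in 0.5% Tween 80 in Labrafil. One rat was euthanized per time point (0.5, 1, 4, 8, 24, 48 h) and the carcass frozen. 40 µm sagittal sections were phosphor-imaged against [14C]glucose standards and results reported as µg eq/g; LLOQ 0.037 µg eq/g.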

In data set [5] the test system is Muscle tissue. In words: Biodistribution in female Sprague-Dawley rat muscle at 5 mg/kg, po administered as single dose measured after 1 hr. In kind it is ADME, organism-based. More on the design: dose 5 mg/kg, dosed compound name [14C]-apixaban, route oral. The procedure, abridged: as §1
Data set [6] deals with Rattus norvegicus. As to the kind of experiment: Biodistribution in male Sprague-Dawley rat salivary gland at 5 mg/kg, po administered as single dose measured after 72 hrs. In kind it is ADME, organism-based. More on the design: dose 5 mg/kg, dosed compound name [14C]-apixaban, route oral. The procedure, abridged: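 Fasted male SD rats (225-252 g) each received one oral gavage dose of [14C]apixaban, 5 mg/kg (100 μCi/kg), in 0.5% Tween 80/Labrafil vehicle. One rat was killed per time point, from 0.5 to 168 h. Frozen carcasses were cut into 40 µm sagittal whole-body sections and read by QWBA phosphor imaging against [14C]glucose calibrants. Results are in µg apixaban eq/g; BLQ <0.037 µg eq/g.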

The test system of data set [7] is Rattus norvegicus. As to the kind of experiment: Biodistribution in pregnant Sprague-Dawley rat brown fat at 5 mg/kg, po administered as single dose measured after 4 hrs. In kind it is ADME, organism-based, Brown adipose tissue. More on the design: dose 5 mg/kg, dosed compound name [14C]-apixaban, route oral.
Data set [8] deals with Pancreas. As to the kind of experiment: Biodistribution in pregnant Sprague-Dawley rat pancreas at 5 mg/kg, po administered as single dose measured after 24 hrs. More on the design: dose 5 mg/kg, dosed compound name [14C]-apixaban, route oral. Type of data set: ADME, organism-based. A digest of the protocol:
as §2

Data set [9] deals with Adrenal gland. As to the kind of experiment: Biodistribution in pregnant Sprague-Dawley rat adrenal gland at 5 mg/kg, po administered as single dose measured after 1 hr. Type of data set: ADME, organism-based. More on the design: dose 5 mg/kg, dosed compound name [14C]-apixaban, route oral.
Data set [10] concerns Liver. As to the kind of experiment: Biodistribution in pregnant Sprague-Dawley rat liver at 5 mg/kg, po administered as single dose measured after 4 hrs. Type of data set: ADME, organism-based. More on the design: dose 5 mg/kg, dosed compound name [14C]-apixaban, route oral. A digest of the protocol:
(§3)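 Fasted pregnant SD rats (n=6, 270-319 g) each received one oral gavage dose of [14C]apixaban, 5 mg/kg (100 μCi/kg), in 0.5% Tween 80/Labrafil. One rat was killed at each of 0.5, 1, 4, 8, 24 and 48 h. Carcasses were frozen in hexane/dry ice, cut into 40 µm sagittal sections, exposed to phosphor plates and quantified against [14C]glucose standards as µg eq/g. LLOQ was 0.037 µg eq/g.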

For data set [11], the system named is Adrenal gland. As to the kind of experiment: Biodistribution in pregnant Sprague-Dawley rat adrenal gland at 5 mg/kg, po administered as single dose measured after 48 hrs. Also on record: dose 5 mg/kg, dosed compound name [14C]-apixaban, route oral. In kind it is ADME, organism-based. A digest of the protocol:
as §3

Data set [12] concerns Spleen. In words: Biodistribution in male Sprague-Dawley rat spleen at 5 mg/kg, po administered as single dose measured after 1 hr. Also on record: dose 5 mg/kg, dosed compound name [14C]-apixaban, route oral. Type of data set: ADME, organism-based. A digest of the protocol: (§4)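 [14C]apixaban (1.0 mg/mL, 20 μCi/mL) in 0.5% Tween 80 in Labrafil, given by oral gavage at 100 μCi/kg to male rats (225-252 g) fasted overnight through 4 h post-dose. One rat per time point. Carcasses frozen in hexane/dry ice and cut into 40 µm sagittal sections. QWBA read on phosphor plates against [14C]glucose standards, reported as µg eq/g. LLOQ 0.037 µg eq/g.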

Data set [13] deals with Liver. As to the kind of experiment: Biodistribution in female Sprague-Dawley rat liver at 5 mg/kg, po administered as single dose measured after 4 hrs. Also on record: dose 5 mg/kg, dosed compound name [14C]-apixaban, route oral. In kind it is ADME, organism-based. The procedure, abridged: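 Quantitative whole-body autoradiography was run after a single 5 mg/kg (100 μCi/kg) oral gavage to fasted female or pregnant SD rats, one rat per time point. Carcasses were frozen in hexane/dry ice, and 40 µm sagittal sections were dried at −20°C for at least 48 h. Sections were exposed to a phosphor plate alongside [14C]glucose standards (0.001–6.5 µCi/g). Results are µg eq/g, with LLOQ 0.037 µg eq/g.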

In data set [14] the test system is Rattus norvegicus. As to the kind of experiment: Biodistribution in male Sprague-Dawley rat brown fat at 5 mg/kg, po administered as single dose measured after 4 hrs. More on the design: dose 5 mg/kg, dosed compound name [14C]-apixaban, route oral. Type of data set: ADME, organism-based, Brown adipose tissue. The procedure, abridged: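 Fasted male rats, 225-252 g, received [14C]apixaban by single oral gavage at 100 μCi/kg in 0.5% Tween 80/Labrafil. One rat was killed per time point and the carcass frozen. Tissue radioactivity was quantified by QWBA (40 µm sagittal sections, phosphor plate, [14C]glucose calibration) as µg eq apixaban/g, with LLOQ 0.037 μg eq/g.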

In data set [15] the test system is Rattus norvegicus. As to the kind of experiment: Biodistribution in male Sprague-Dawley rat salivary gland at 5 mg/kg, po administered as single dose measured after 0.5 hrs. In kind it is ADME, organism-based. More on the design: dose 5 mg/kg, dosed compound name [14C]-apixaban, route oral.
Data set [16] relates to Muscle tissue. As to the kind of experiment: Biodistribution in male Sprague-Dawley rat muscle at 5 mg/kg, po administered as single dose measured after 8 hrs. Type of data set: ADME, organism-based. More on the design: dose 5 mg/kg, dosed compound name [14C]-apixaban, route oral. The procedure, abridged:
as §4

The next data set deals with Harderian gland. As to the kind of experiment: Biodistribution in male Sprague-Dawley rat harderian gland at 5 mg/kg, po administered as single dose measured after 0.5 hrs. Type of data set: ADME, organism-based. More on the design: dose 5 mg/kg, dosed compound name [14C]-apixaban, route oral. The procedure, abridged: as §1
Data set [17] has as its system Rattus norvegicus. In words: Biodistribution in pregnant Sprague-Dawley rat bone marrow at 5 mg/kg, po administered as single dose measured after 48 hrs. Type of data set: ADME, organism-based. Also on record: dose 5 mg/kg, dosed compound name [14C]-apixaban, route oral. The procedure, abridged: as §3
Data set [18] concerns Pancreas. As to the kind of experiment: Biodistribution in female Sprague-Dawley rat pancreas at 5 mg/kg, po administered as single dose measured after 0.5 hrs. Type of data set: ADME, organism-based. More on the design: dose 5 mg/kg, dosed compound name [14C]-apixaban, route oral. The procedure, abridged:
as §1

Data set [19] relates to Spleen. As to the kind of experiment: Biodistribution in female Sprague-Dawley rat spleen at 5 mg/kg, po administered as single dose measured after 1 hr. Type of data set: ADME, organism-based. Also on record: dose 5 mg/kg, dosed compound name [14C]-apixaban, route oral. A digest of the protocol: as §1
Data set [20] relates to Heart. As to the kind of experiment: Biodistribution in pregnant Sprague-Dawley rat heart at 5 mg/kg, po administered as single dose measured after 4 hrs. Type of data set: ADME, organism-based. More on the design: dose 5 mg/kg, dosed compound name [14C]-apixaban, route oral.
The next data set relates to Plasma. In words: Drug metabolism in Sprague-Dawley rat plasma assessed as apixaban level at 5 mg/kg, po by HPLC method. More on the design: dose 5 mg/kg, dosed compound name [14C]-apixaban, route oral. In kind it is ADME, organism-based. A digest of the protocol:
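After a 5 mg/kg oral dose, samples were radioprofiled by HPLC. The column was C18 with a 0.4% formic acid (pH 3.2)/acetonitrile gradient at 0.7 mL/min. Fractions were collected every 0.25 min and counted for radioactivity. Peaks were identified by ESI LC/MS/MS against synthetic standards. Milk was taken at 1, 6, 12 and 24 h.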

The subject of the next data set is Blood. In words: AUC (0 to t) in pregnant Sprague-Dawley rat blood at 5 mg/kg, po administered as single dose. Type of data set: ADME, organism-based. Also on record: dose 5 mg/kg, dosed compound name [14C]-apixaban, route oral.
Data set [21] deals with Rattus norvegicus. As to the kind of experiment: Biodistribution in pregnant Sprague-Dawley rat salivary gland at 5 mg/kg, po administered as single dose measured after 48 hrs. Also on record: dose 5 mg/kg, dosed compound name [14C]-apixaban, route oral. In kind it is ADME, organism-based. A digest of the protocol: as §2

`COc1ccc(-n2nc(C(N)=O)c3c2C(=O)N(c2ccc(N4CCCC[14C]4=O)cc2)CC3)cc1`: the Radiolabel recovery in the data set on Rattus norvegicus [1] is on record as 0.05 ugequiv/g; in data set [2] it was 14%; in the data set on Heart [3], 0.54 ugequiv/g; in the data set on Pancreas [4] it was “Not detected assumed BLQ”; in the data set with Muscle tissue [5], 0.27 ugequiv/g; in the data set with Rattus norvegicus [6], “Not detected assumed BLQ”. In addition, the Radiolabel recovery in the data set on Rattus norvegicus [7] is 0.87 ugequiv/g; with Pancreas [8] it was “Not detected assumed BLQ”; in the data set with Adrenal gland [9], 1.9 ugequiv/g; with Liver [10] it was 6.13 ugequiv/g; with Adrenal gland [11], “Not sampled as not visualised in autoradiograph”; with Spleen [12], 0.32 ugequiv/g. Besides, the Radiolabel recovery with Liver [13] is 3.98 ugequiv/g; with Rattus norvegicus [14] it was 0.53 ugequiv/g; with Rattus norvegicus [15] it was 0.3 ugequiv/g; in the data set on Muscle tissue [16], 0.06 ugequiv/g; with Harderian gland, 0.21 ugequiv/g; in the data set on Rattus norvegicus [17], “Not detected assumed BLQ”. Also, the Radiolabel recovery with Pancreas [18] is listed as 0.43 ugequiv/g; in the data set with Spleen [19] it was 0.35 ugequiv/g; in the data set with Heart [20], 0.83 ugequiv/g; in the data set on Rattus norvegicus [21], “Not detected assumed BLQ”. The Compound recovery with Plasma is given as 97%. For the same compound, in the data set with Blood, the AUCt was 6980 ngequiv.hr/g.

For the origin of these results see ChEMBL document CHEMBL3525963, “Tissue distribution and elimination of [14C]apixaban in rats” (Drug Metab Dispos, 2011).
